Measured values taken from ChEMBL document CHEMBL5096187, “Efficient Synthesis and Bioevaluation of Novel Dual Tubulin/Histone Deacetylase 3 Inhibitors as Potential Anticancer Agents” (J Med Chem, 2021).

What was measured:
Histone deacetylase 1 = Histone deacetylase 1 (Homo sapiens, UniProt Q13547); test: Inhibition of full length recombinant human HDAC1 (1 to 482 residues) expressed in Baculovirus system using Ac-Leu-Gly-Lys (Ac)-AMC as substrate pretreated for 5 mins followed by substrate addition and measured after 30 mins
Histone deacetylase 1, sequence (Q13547 whole entry, the tested form may be a part): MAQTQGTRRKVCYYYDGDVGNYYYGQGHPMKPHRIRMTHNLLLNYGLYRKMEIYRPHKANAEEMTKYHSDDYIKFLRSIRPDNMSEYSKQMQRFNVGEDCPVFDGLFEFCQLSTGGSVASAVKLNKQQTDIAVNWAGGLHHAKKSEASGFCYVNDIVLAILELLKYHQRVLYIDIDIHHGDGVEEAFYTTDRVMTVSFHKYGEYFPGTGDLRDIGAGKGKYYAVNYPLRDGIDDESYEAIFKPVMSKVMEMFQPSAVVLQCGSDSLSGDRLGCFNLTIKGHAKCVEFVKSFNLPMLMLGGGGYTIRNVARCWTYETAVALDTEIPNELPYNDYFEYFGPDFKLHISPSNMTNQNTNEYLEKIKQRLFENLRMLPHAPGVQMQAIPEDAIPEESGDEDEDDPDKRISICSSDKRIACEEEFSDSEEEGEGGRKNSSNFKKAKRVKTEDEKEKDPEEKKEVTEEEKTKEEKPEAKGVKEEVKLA

B16-F10 = test: Antiproliferative activity against mouse B16-F10 cells assessed as inhibition of cell viability measured for 48 hrs by microplate reader based MTT assay; format: functional; conditions: B16-F10, 48 h
How it was run: (§1)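 Cells grown in RPMI-1640 with 10% FBS and seeded at 5000 cells/well. After overnight attachment, compound was added in medium with 0.1% DMSO for 48 h at 37 °C. Read-out was MTT for HCT-116, B16-F10 and A549, and CCK-8 for Jurkat (0.5 mg/mL, 4 h), with absorbance at 570 nm. IC50 from nonlinear regression; at least three independent experiments.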

[1] = molecular target: T1, Protein deacetylase HDAC6 (Homo sapiens, UniProt Q9UBN7); test: Inhibition of full length N-terminal GST-tagged human recombinant HDAC6 (1 to 1215 residues) expressed in Baculovirus infected Sf9 cells using Ac-Leu-Gly-Lys (Ac)-AMC as substrate pretreated for 5 mins followed by substrate addition and measured after 30 mins
T1 sequence (Q9UBN7 whole entry): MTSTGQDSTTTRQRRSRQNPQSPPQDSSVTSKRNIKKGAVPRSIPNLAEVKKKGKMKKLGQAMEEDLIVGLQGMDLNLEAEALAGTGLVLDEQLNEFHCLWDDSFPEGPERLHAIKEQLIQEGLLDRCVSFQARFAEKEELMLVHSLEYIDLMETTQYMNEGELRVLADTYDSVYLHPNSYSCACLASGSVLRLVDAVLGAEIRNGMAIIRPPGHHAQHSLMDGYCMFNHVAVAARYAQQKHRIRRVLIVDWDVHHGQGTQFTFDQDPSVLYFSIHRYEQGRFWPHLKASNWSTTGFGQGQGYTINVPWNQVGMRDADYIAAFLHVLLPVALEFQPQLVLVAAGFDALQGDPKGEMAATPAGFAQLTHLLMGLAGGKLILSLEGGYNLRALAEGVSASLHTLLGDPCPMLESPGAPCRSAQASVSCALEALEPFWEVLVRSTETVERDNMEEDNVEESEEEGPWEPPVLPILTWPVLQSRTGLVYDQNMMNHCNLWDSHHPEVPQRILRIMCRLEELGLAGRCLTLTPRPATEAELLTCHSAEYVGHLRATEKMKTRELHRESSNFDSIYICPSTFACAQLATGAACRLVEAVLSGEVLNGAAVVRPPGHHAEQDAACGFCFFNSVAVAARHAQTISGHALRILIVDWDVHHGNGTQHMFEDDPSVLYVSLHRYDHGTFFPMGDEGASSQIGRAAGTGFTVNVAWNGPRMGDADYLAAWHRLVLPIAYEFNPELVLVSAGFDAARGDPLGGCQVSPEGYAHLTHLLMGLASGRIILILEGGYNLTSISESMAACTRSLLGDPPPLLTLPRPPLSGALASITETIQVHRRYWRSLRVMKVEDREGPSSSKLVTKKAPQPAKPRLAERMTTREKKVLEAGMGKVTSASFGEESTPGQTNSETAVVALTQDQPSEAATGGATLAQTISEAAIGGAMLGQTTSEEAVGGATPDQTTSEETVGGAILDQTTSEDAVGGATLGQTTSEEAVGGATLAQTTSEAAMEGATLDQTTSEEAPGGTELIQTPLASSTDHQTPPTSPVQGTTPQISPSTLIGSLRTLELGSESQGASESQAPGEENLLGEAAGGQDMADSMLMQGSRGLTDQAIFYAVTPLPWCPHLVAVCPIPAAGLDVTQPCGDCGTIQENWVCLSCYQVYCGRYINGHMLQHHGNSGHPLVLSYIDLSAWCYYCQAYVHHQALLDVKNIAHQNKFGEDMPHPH
How it was run: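 HDAC6 at 15 ng/well in Tris buffer pH 8.0 with MgCl2, BSA, NaCl and KCl. Ten 3-fold dilutions preincubated 5 min at room temperature, then 10 μM Ac-Leu-Gly-Lys(Ac)-AMC for 30 min at 37 °C. IC50 by normalized dose–response nonlinear fit; performed at least three times.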

[2] = Antiproliferative activity against human YCC-11 cells assessed as inhibition of cell viability; format: functional, cell-based
[3] = Antiproliferative activity against human YCC3/7 cells assessed as inhibition of cell viability; format: functional, cell-based
Histone deacetylase 8 = molecular target: T2, Histone deacetylase 8 (Homo sapiens, UniProt Q9BY41); test: Inhibition of full length C-terminal his-tagged human recombinant HDAC8 ([…]) expressed in baculovirus in Sf9 insect cells using Ac-Leu-Gly-Lys (Tfa)-AMC as substrate pretreated for 5 mins followed by substrate addition and measured after 30 mins
T2 sequence (Q9BY41 whole entry): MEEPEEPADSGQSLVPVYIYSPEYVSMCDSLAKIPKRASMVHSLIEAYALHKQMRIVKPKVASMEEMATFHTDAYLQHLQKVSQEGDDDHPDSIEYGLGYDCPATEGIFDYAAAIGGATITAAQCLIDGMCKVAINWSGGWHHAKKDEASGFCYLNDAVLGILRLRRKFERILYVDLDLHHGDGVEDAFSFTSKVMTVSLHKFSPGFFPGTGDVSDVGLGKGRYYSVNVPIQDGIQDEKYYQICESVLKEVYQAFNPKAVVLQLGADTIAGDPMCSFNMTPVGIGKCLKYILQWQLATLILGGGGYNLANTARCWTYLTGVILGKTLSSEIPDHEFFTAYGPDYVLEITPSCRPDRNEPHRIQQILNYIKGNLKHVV

A549 = test: Antiproliferative activity against human A549 cells assessed as inhibition of cell viability measured for 48 hrs by microplate reader based CCK-8 assay; format: functional; conditions: A549, 48 h
HCT-116 = test: Antiproliferative activity against human HCT-116 cells assessed as inhibition of cell viability measured for 48 hrs by microplate reader based MTT assay; format: functional; conditions: HCT-116, 48 h; how it was run: as §1
Jurkat = test: Antiproliferative activity against human Jurkat cells assessed as inhibition of cell viability measured for 48 hrs by microplate reader based CCK-8 assay; format: functional
Histone deacetylase 3 = Histone deacetylase 3 (Homo sapiens, UniProt O15379); test: Inhibition of recombinant HDAC3 (unknown origin) using Ac-Leu-Gly-Lys (Ac)-AMC as substrate pretreated for 5 mins followed by substrate addition and measured after 30 mins
Histone deacetylase 3, sequence (O15379 whole entry): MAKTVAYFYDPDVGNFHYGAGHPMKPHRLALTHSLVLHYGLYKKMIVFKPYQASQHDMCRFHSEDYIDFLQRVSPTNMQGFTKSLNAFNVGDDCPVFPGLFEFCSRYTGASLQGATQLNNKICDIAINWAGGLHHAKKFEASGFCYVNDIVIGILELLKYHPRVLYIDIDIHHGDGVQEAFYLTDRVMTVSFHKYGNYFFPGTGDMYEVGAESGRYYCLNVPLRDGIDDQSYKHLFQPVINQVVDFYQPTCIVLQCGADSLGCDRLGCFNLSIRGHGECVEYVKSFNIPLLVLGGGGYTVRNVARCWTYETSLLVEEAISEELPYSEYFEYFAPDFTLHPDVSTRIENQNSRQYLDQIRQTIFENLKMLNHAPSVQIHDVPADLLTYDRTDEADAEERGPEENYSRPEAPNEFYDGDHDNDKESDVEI

[4] = molecular target: T3, Protein deacetylase HDAC6 (Homo sapiens) (UniProt Q9UBN7); test: Inhibition of recombinant HDAC6 (unknown origin) at 1 uM relative to control
T3 sequence (whole entry): T1 sequence (Q9UBN7 whole entry)
How it was run: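 Single-point test at 1 μM against recombinant HDAC6 (15 ng/well) in 25 mM Tris pH 8.0, 1 mM MgCl₂, 0.1 mg/mL BSA, 137 mM NaCl, 2.7 mM KCl. Compound preincubated 5 min at room temperature, then Ac-Leu-Gly-Lys(Ac)-AMC 10 μM, 30 min at 37 °C. Trypsin/TSA developer 30 min. Fluorescence read at ex 350−360/em 450−460 nm.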

Histone deacetylase 7 = molecular target: T4, Histone deacetylase 7 (Homo sapiens, UniProt Q8WUI4); test: Inhibition of full length N-terminal GST-tagged human recombinant HDAC7 (501 to 952 residues) expressed in Baculovirus system using Ac-Leu-Gly-Lys (Ac)-AMC as substrate pretreated for 5 mins followed by substrate addition and measured after 30 mins
T4 sequence (Q8WUI4 whole entry): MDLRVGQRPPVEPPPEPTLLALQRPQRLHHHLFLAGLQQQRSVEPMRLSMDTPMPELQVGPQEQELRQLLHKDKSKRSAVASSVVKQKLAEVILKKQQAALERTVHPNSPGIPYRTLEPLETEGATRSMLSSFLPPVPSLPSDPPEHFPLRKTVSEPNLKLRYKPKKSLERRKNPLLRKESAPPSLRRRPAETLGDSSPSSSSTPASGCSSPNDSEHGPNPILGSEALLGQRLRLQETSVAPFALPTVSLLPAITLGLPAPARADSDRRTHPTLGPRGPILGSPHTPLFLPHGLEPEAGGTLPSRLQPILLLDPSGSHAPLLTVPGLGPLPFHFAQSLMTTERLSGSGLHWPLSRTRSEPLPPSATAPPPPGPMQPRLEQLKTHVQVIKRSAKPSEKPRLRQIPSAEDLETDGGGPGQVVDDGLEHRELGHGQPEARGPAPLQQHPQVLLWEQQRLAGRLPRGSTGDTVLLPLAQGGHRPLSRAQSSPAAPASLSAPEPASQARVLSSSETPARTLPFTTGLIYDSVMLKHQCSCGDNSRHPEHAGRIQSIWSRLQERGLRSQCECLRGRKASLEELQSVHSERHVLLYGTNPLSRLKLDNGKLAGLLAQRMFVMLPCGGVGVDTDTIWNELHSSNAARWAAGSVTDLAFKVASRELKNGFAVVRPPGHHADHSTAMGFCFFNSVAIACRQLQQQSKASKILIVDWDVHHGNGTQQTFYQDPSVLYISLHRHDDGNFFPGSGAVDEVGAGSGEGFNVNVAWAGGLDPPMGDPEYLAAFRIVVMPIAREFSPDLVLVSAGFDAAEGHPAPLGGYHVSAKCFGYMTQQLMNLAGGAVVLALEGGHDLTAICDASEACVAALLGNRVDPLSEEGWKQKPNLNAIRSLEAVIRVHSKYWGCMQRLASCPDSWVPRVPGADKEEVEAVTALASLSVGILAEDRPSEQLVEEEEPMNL

Tubulin (Sus scrofa) = Tubulin (Sus scrofa) (UniProt P02554+P02550); test: Inhibition of pig brain tubulin polymerization at 10 uM measured after 20 mins by spectrometric method relative to control
Tubulin (Sus scrofa), sequence (P02550 whole entry, looked up): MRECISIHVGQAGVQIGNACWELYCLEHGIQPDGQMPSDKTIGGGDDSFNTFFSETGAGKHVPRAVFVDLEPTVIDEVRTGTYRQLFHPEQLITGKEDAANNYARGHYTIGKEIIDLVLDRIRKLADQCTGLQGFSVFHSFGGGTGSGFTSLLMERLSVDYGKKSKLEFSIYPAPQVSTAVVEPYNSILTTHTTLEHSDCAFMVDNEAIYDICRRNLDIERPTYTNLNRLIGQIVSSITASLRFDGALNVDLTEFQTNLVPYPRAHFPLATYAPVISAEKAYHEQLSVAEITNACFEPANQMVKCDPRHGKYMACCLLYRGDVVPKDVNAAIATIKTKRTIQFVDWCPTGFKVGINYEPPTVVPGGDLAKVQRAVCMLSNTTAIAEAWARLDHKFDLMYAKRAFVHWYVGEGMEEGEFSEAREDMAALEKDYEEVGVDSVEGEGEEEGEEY
Tubulin (Sus scrofa), sequence (P02554 whole entry, looked up): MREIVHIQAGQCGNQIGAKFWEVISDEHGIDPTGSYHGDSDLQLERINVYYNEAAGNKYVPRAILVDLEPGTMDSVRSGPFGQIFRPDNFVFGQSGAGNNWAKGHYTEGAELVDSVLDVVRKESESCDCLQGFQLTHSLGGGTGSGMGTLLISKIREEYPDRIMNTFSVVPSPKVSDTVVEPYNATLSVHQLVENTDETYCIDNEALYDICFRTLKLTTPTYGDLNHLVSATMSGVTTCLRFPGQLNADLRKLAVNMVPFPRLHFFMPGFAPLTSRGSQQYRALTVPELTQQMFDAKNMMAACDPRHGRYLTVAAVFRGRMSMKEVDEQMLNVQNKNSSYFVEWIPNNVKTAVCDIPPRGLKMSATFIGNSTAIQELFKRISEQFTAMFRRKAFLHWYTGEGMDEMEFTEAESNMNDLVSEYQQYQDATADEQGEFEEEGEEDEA
How it was run: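 Pig brain tubulin was purified by three assembly/disassembly cycles and then phosphocellulose chromatography. Compound at 10 μM in PEM buffer with 1 mM GTP and 5% glycerol at 37 °C. Polymerization followed at 340 nm; inhibition taken at 20 min versus vehicle control.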

Compound | IC50 (Histone deacetylase 1) | IC50 (B16-F10) | IC50 [1] | IC50 [2] | IC50 [3] | IC50 (Histone deacetylase 8) | IC50 (A549) | IC50 (HCT-116) | IC50 (Jurkat) | IC50 (Histone deacetylase 3) | inhibition [4] | IC50 (Histone deacetylase 7) | inhibition (Tubulin (Sus scrofa))
COc1cc(C(=O)c2csc(-c3ccc(NC(=O)CCCCCCC(=O)Nc4ccccc4N)cc3)n2)cc(OC)c1OC | 9880 nM | 910 nM | 29200 nM | 3680 nM | 5310 nM | 10200 nM | 2100 nM | 360 nM | 30 nM | 1730 nM |  |  | 
COc1cc(C(=O)c2csc(-c3ccc(NC(=O)CCCCC(=O)NO)cc3)n2)cc(OC)c1OC | 16600 nM | > 10000 nM | 2550 nM |  |  | 3280 nM | > 10000 nM | 770 nM | 60 nM | 13100 nM | > 50% |  | 
COc1cc(C(=O)c2csc(-c3ccc(NC(=O)CCCC(=O)NO)cc3)n2)cc(OC)c1OC | 10100 nM | 750 nM | 1730 nM |  |  | 6320 nM | > 10000 nM | 150 nM | 40 nM | 13600 nM | > 50% |  | 
COc1cc(C(=O)c2csc(-c3ccc(OCc4ccc(/C=C/C(=O)NO)cc4)cc3)n2)cc(OC)c1OC | 6860 nM | 2210 nM | 2070 nM |  |  | 7100 nM | > 10000 nM | 2780 nM | 480 nM | 8860 nM | > 50% |  | 
COc1cc(C(=O)c2csc(-c3ccc(NC(=O)/C=C/C(=O)Nc4ccccc4N)cc3)n2)cc(OC)c1OC | 14400 nM | 3950 nM | 30200 nM |  |  | 800 nM | 2980 nM | 870 nM | 260 nM | 3960 nM |  | 43000 nM | 67%
COc1cc(C(=O)c2csc(-c3ccc(OCCCC(=O)NO)cc3)n2)cc(OC)c1OC | 6270 nM | 3830 nM | 1150 nM | 920 nM | 1280 nM | 8840 nM | 1930 nM | 100 nM | 530 nM | 9560 nM | > 50% |  | 39%
COc1cc(C(=O)c2csc(-c3ccc(/C=C/C(=O)NO)cc3)n2)cc(OC)c1OC | 8490 nM | 1380 nM | 1590 nM | 4090 nM | 6140 nM | 2710 nM | 750 nM | 100 nM | 20 nM | 19100 nM | > 50% |  | 47%
COc1cc(C(=O)c2csc(-c3ccc(NC(=O)CCCCCC(=O)NO)cc3)n2)cc(OC)c1OC | 19100 nM | > 10000 nM | 1940 nM |  |  | 4170 nM | > 10000 nM | 1900 nM | 150 nM | 12200 nM | > 50% |  | 
